Reference: ChEMBL document CHEMBL1122426, “Radioiodine-labeled N,N-dimethyl-N'-(2-hydroxy-3-alkyl-5-iodobenzyl)-1,3-propanediamines for brain perfusion imaging” (J Med Chem, 1983)

What was measured:
Rattus norvegicus [1] = organism: Rattus norvegicus; assay: Effect of specific activity of compound on biodistribution in rats blood 1 hr after injection at the dose of 0.25 mg value expressed in average % dose per organ; value may range from 0.83 to 0.92; format: ADME, organism-based; details: in vivo
Rattus norvegicus [2] = organism: Rattus norvegicus; assay: Effect of specific activity of compound on biodistribution in rats brain 1 hr after injection at the dose of 6.25 mg value expressed in average % dose per organ; value may range from 1.95 to 2.70; format: ADME, organism-based; details: in vivo
Procedure, shortened: (§1)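 Rats received an intravenous injection of the I-125 labeled diamine with added unlabeled carrier (6.25, 2.5, 0.25 or 0.025 mg per dose). At 1 h, organs were counted. Percent dose per organ came from comparing tissue radioactivity with diluted aliquots of the injected dose. Values are the average and range of 3 rats. Brain/blood ratio was taken from % dose per gram, calculated using mean organ weights (brain 1.65 g; blood 18 g).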

Rattus norvegicus [3] = organism: Rattus norvegicus; assay: Effect of specific activity of compound on biodistribution in rats brain after injection at the dose of 0.025 mg value expressed in average % dose per organ; value may range from 1.39 to 1.56; format: ADME, organism-based; details: in vivo; procedure, shortened: as §1
Rattus norvegicus [4] = organism: Rattus norvegicus; assay: Effect of specific activity of compound on biodistribution in rats heart 1 hr after injection at the dose of 0.25 mg value expressed in average % dose per organ 0.69 to 0.74; format: ADME, organism-based; details: in vivo; procedure, shortened: as §1
Rattus norvegicus [5] = organism: Rattus norvegicus; assay: Effect of specific activity of compound on biodistribution in rats lungs 1 hr after injection at the dose of 0.25 mg value expressed in average % dose per organ; value may range from 12.0 to 20.3; format: ADME, organism-based, Lung; details: in vivo; procedure, shortened: as §1
Rattus norvegicus [6] = organism: Rattus norvegicus; assay: Effect of specific activity of compound on biodistribution in rats muscle 1 hr after injection at the dose of 0.25 mg value expressed in average % dose per organ; value may range from 11.0 to 13.4; format: ADME, organism-based, Muscle tissue; details: in vivo; procedure, shortened: as §1
Rattus norvegicus [7] = organism: Rattus norvegicus; assay: Effect of specific activity of compound on biodistribution in rats muscle 1 hr after injection at the dose of 6.25 mg value expressed in average % dose per organ; value may range from 11.5 to 12.9; format: ADME, organism-based, Muscle tissue; details: in vivo; procedure, shortened: as §1
Rattus norvegicus [8] = assay: Biodistribution of I-125 labeled compound in rat liver, 1 hr after intravenous injection. value expressed in average % dose per organ; value may range from 6.22 to 7.81; format: ADME, organism-based; details: in vivo
Rattus norvegicus [9] = assay: Biodistribution of I-125 labeled compound in rat blood, 2 min after intravenous injection. value expressed in average % dose per organ; value may range from 2.42 to 2.84; format: ADME, organism-based; details: in vivo
Rattus norvegicus [10] = assay: Biodistribution of I-125 labeled compound in rat liver, 2 min after intravenous injection. value expressed in average % dose per organ; value may range from 7.90 to 10.6; format: ADME, organism-based; details: in vivo
Rattus norvegicus [11] = organism: Rattus norvegicus; assay: Effect of specific activity of compound on biodistribution in rats blood 1 hr after injection at the dose of 0.025 mg value expressed in average % dose per organ; value may range from 0.84 to 0.99; format: ADME, organism-based; details: in vivo
[12] = Biodistribution of […] in a monkey thyroid. 1 hr after intravenous injection. the value expressed in %dose/gram; format: ADME, organism-based, Thyroid gland; details: simiiformes, in vivo
Procedure, shortened: (§2)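 Monkey sedated with ketamine and anesthetized with nembutal, then given ~100 μCi [125I] label (~7 mCi/mg) intravenously. Killed 1 h later by nembutal overdose. Organs dissected, weighed and counted. % dose per organ found against diluted injected-dose aliquots; % dose per gram also reported; brain/blood from per-gram values. Single animal.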

Rattus norvegicus [13] = organism: Rattus norvegicus; assay: Effect of specific activity of compound on biodistribution in rats liver 1 hr after injection at the dose of 2.5 mg value expressed in average % dose per organ; value may range from 17.1 to 20.7; format: ADME, organism-based; details: in vivo; procedure, shortened: as §1
Rattus norvegicus [14] = organism: Rattus norvegicus; assay: Effect of specific activity of compound on biodistribution in rats liver after injection at the dose of 0.025 mg value expressed in average % dose per organ; value may range from 6.23 to 7.26; format: ADME, organism-based; details: in vivo; procedure, shortened: as §1
Rattus norvegicus [15] = organism: Rattus norvegicus; assay: Distribution coefficient at pH 7.0 in rat; format: ADME, organism-based
Procedure, shortened: (§3)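 Octanol/buffer partition: I-125 labeled diamine mixed with 3 g each of 1-octanol and 0.1 M phosphate buffer at pH 7.0 or 7.4, vortexed 3× 1 min, centrifuged 5 min. Two 0.5 g samples of each layer counted. Value is cpm/g octanol over cpm/g buffer, usually repeated three times.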

Rattus norvegicus [16] = organism: Rattus norvegicus; assay: Distribution coefficient at pH 7.4 in rat; format: ADME, organism-based; procedure, shortened: as §3
Rattus norvegicus [17] = organism: Rattus norvegicus; assay: Effect of specific activity of compound on biodistribution in rats thyroid 1 hr after injection at the dose of 2.5 mg value expressed in average % dose per organ; value may range from 0.12 to 0.14; format: ADME, organism-based, Thyroid gland; details: in vivo; procedure, shortened: as §1
Rattus norvegicus [18] = organism: Rattus norvegicus; assay: Effect of specific activity of compound on biodistribution in rats brain to blood ratio 1 hr after injection at the dose of 2.5 mg value expressed in % dose per gram ratio; format: ADME, organism-based; procedure, shortened: as §1
Rattus norvegicus [19] = organism: Rattus norvegicus; assay: Effect of specific activity of compound on biodistribution in rats brain to blood ratio 1 hr after injection at the dose of 6.25 mg value expressed in % dose per gram ratio; format: ADME, organism-based; procedure, shortened: as §1
Rattus norvegicus [20] = assay: Biodistribution of I-125 labeled compound in rat lungs, 1 hr after intravenous injection. value expressed in average % dose per organ; value may range from 10.6 to 15.1; format: ADME, organism-based, Lung; details: in vivo
Rattus norvegicus [21] = assay: Biodistribution of I-125 labeled compound in rat lungs, 2 min after intravenous injection. value expressed in average % dose per organ; value may range from 15.7 to 18.7; format: ADME, organism-based, Lung; details: in vivo
[22] = Biodistribution of […] compound in a monkey blood. 1 hr after intravenous injection. the value expressed in%dose/organ; format: ADME, organism-based; details: simiiformes, in vivo; procedure, shortened: as §2
[23] = Biodistribution of [123I]- compound in a monkey brain. 1 hr after intravenous injection. the value expressed in %dose/organ; format: ADME, organism-based; details: simiiformes, in vivo
Rattus norvegicus [24] = organism: Rattus norvegicus; assay: Effect of specific activity of compound on biodistribution in rats muscle 1 hr after injection at the dose of 2.5 mg value expressed in average % dose per organ; value may range from 12.7 to 18.3; format: ADME, organism-based, Muscle tissue; details: in vivo; procedure, shortened: as §1
Rattus norvegicus [25] = organism: Rattus norvegicus; assay: Effect of specific activity of compound on biodistribution in rats brain 1 hr after injection at the dose of 0.25 mg value expressed in average % dose per organ; value may range from 1.76 to 1.97; format: ADME, organism-based; details: in vivo; procedure, shortened: as §1
[26] = Biodistribution of [125I]- compound in a monkey lungs.1h after intravenous injection. the value expressed in%dose/organ; details: simiiformes, in vivo
[27] = Biodistribution of [125I]- compound in a monkey bone. 1 hr after intravenous injection. the value expressed in %dose/gram; details: simiiformes, in vivo
[28] = Biodistribution of [125I]- compound in a monkey brain. 1 hr after intravenous injection. the value expressed in %dose/gram; details: simiiformes, in vivo
[29] = Biodistribution of [125I]- compound in a monkey liver. 1 hr after intravenous injection. the value expressed in %dose/gram; details: simiiformes, in vivo
[30] = Biodistribution of [125I]- compound in a monkey liver. 1 hr after intravenous injection. the value expressed in %dose/organ; details: simiiformes, in vivo
[31] = Biodistribution of [125I]- compound in a monkey spleen. 1 hr after intravenous injection. the value expressed in%dose/organ; details: simiiformes, in vivo
[32] = Biodistribution of [125I]- compound in a monkey kidneys. 1 hr after intravenous injection. the value expressed in %dose/gram; details: simiiformes, in vivo
[33] = Biodistribution of [125I]- compound in a monkey thyroid. 1 hr after intravenous injection. the value expressed in %dose/organ; details: simiiformes, in vivo

Average dose per organ (Rattus norvegicus [1]): 0.88% | Average dose per organ (Rattus norvegicus [2]): 2.38% | Average dose per organ (Rattus norvegicus [3]): 1.47% | Average dose per organ (Rattus norvegicus [4]): 0.72% | Average dose per organ (Rattus norvegicus [5]): 15.2% | Average dose per organ (Rattus norvegicus [6]): 12.1% | Average dose per organ (Rattus norvegicus [7]): 12.3% | Average dose per organ (Rattus norvegicus [8]): 7.14% | Average dose per organ (Rattus norvegicus [9]): 2.63% | Average dose per organ (Rattus norvegicus [10]): 9.51% | Average dose per organ (Rattus norvegicus [11]): 0.91% | Dose/g [12]: 0.039% | Average dose per organ (Rattus norvegicus [13]): 18.9% | Average dose per organ (Rattus norvegicus [14]): 6.74% | Distribution coefficient (Rattus norvegicus [15]): 3.39 | Distribution coefficient (Rattus norvegicus [16]): 11.6 | Average dose per organ (Rattus norvegicus [17]): 0.13% | Ratio (Rattus norvegicus [18]): 37.3% | Ratio (Rattus norvegicus [19]): 43% | Average dose per organ (Rattus norvegicus [20]): 11.7% | Average dose per organ (Rattus norvegicus [21]): 16.9% | Dose per organ [22]: 1.23% | Dose per organ [23]: 3.18% | Average dose per organ (Rattus norvegicus [24]): 16.2% | Average dose per organ (Rattus norvegicus [25]): 1.84% | Dose per organ [26]: 33% | Dose/g [27]: 0.00168% | Dose/g [28]: 0.0349% | Dose/g [29]: 0.149% | Dose per organ [30]: 19.7% | Dose per organ [31]: 2.39% | Dose/g [32]: 0.602% | Dose per organ [33]: 0.333%
Compound: Cc1cc(I)cc(CNCCCN(C)C)c1O
